According to ChEMBL document CHEMBL3046311, “Synthesis and antifungal activities of alkyl N-(1,2,3-thiadiazole-4-carbonyl) carbamates and S-alkyl N-(1,2,3-thiadiazole-4-carbonyl) carbamothioates” (2005):

Key:
Format in all cases: functional
Conditions in all cases: read-out: GI
Fusarium graminearum [1] = test: Fungistatic activity against Fusarium graminearum assessed as inhibition of mycelial growth measured at 5 ug/mL at 28 degC after 72 hr relative to control
Method in brief: (§1)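 Poisoned-food plate assay with Gibberella zeae. Compound in acetone (500 or 50 µg/mL stocks) is mixed 1:9 with molten potato dextrose agar at 50 °C and poured. Once set, plates are inoculated with a 4 mm mycelium disk, inverted, and held 72 h at 28 °C. Water is the negative control, run in triplicate. Colony radius is measured, and inhibition = (C−T)/C × 100%.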

Alternaria kikuchiana [2] = test: Fungistatic activity against Alternaria kikuchiana assessed as inhibition of mycelial growth measured at 50 ug/mL at 28 degC after 72 hr relative to control
Method in brief: (§2)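 Compounds in acetone at stock levels of 500 and 50 µg/mL; 1 mL of stock mixed into 9 mL thawed potato dextrose agar at 50 °C and poured. Solidified plates were inoculated with a 4 mm mycelial disk, inverted, and held at 28 °C for 72 h. Water served as negative control, in triplicate. Inhibition was calculated as (C−T)/C × 100% from colony radii.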

Fusarium graminearum [3] = test: Fungistatic activity against Fusarium graminearum assessed as inhibition of mycelial growth measured at 50 ug/mL at 28 degC after 72 hr relative to control; method in brief: as §1
Alternaria kikuchiana [4] = test: Fungistatic activity against Alternaria kikuchiana assessed as inhibition of mycelial growth measured at 5 ug/mL at 28 degC after 72 hr relative to control; method in brief: as §2

SMILES | inhibition of growth at 5 µg/mL (Fusarium graminearum [1]) [%] | inhibition of growth at 50 µg/mL (Alternaria kikuchiana [2]) [%] | inhibition of growth at 50 µg/mL (Fusarium graminearum [3]) [%] | inhibition of growth at 5 µg/mL (Alternaria kikuchiana [4]) [%]
CCCCOC(=O)NC(=O)c1csnn1 | 6 | 50 | 11 | 23
CCCCCOC(=O)NC(=O)c1csnn1 | 4 | 45 | 42 | 36
CC(C)CCOC(=O)NC(=O)c1csnn1 | 15 | 50 | 100 | 25
CCCCCCOC(=O)NC(=O)c1csnn1 | 23 | 90.7 | 92 | 54
CCCCCCCOC(=O)NC(=O)c1csnn1 | 78 | 50 | 92 | 20
CCCCCCCCOC(=O)NC(=O)c1csnn1 | 63 | 50 | 81 | 20
CCCCCCCCCOC(=O)NC(=O)c1csnn1 | 23 | 50 | 60 | 27
CCCCCCCCCCOC(=O)NC(=O)c1csnn1 | 42 | 54 | 75 | 54
CCCCCCCCCCCOC(=O)NC(=O)c1csnn1 | 59 | 40 | 78 | 10
O=C(NC(=O)c1csnn1)OC1CCCCC1 | 0 | 59 | 17 | 32
CCCCCCCCCCCCCCOC(=O)NC(=O)c1csnn1 | 0 | 50 | 100 | 15
CCCCCCCCCCCCCCCCOC(=O)NC(=O)c1csnn1 | 0 | 27 | 67 | 14
O=C(NC(=O)c1csnn1)OCCCCCCCCCCBr | 25 | 41 | 42 | 0
O=C(NC(=O)c1csnn1)OCCCCCCCCCCCCBr | 6 | 36 | 21 | 13
CCCSC(=O)NC(=O)c1csnn1 | 27 | 36 | 54 | 9
CCCCSC(=O)NC(=O)c1csnn1 | 0 | 36 | 10 | 32
CCCCCCSC(=O)NC(=O)c1csnn1 | 25 | 27 | 75 | 4
CCCCCCCSC(=O)NC(=O)c1csnn1 | 12 | 32 | 35 | 4
CCCCCCCCSC(=O)NC(=O)c1csnn1 | 10 | 18 | 31 | 0
